ChEMBL document CHEMBL4396948, “Structure based design of macrocyclic factor XIa inhibitors: Discovery of cyclic P1 linker moieties with improved oral bioavailability” (Bioorg Med Chem Lett, 2019)
Blank lines part the entries; values can stand above or below the compound they belong to.

Columns and labels:
[1] = Half life in human liver microsomes; assay type: ADME, Microsome
Coagulation factor XI = Coagulation factor XI (Homo sapiens, UniProt P03951); assay: Inhibition of activated coagulation factor 11 (unknown origin) assessed as inhibitory constant
[2] = Half life in rat liver microsomes; assay type: ADME, Microsome
[3] = Permeability from apical to basolateral side in human Caco2 cells; assay type: ADME, cell-based; conditions: Caco-2, read-out: permeability
[4] = AUC in rat; assay type: ADME; conditions: in vivo
Procedure, shortened: (§1)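 Rat PK after iv and po dosing; both routes given in vehicle 70% PG, 20% water, 10% ethanol; compounds dosed either in cassette or discrete format.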

[5] = Clearance in rat at […], iv or 1.04 mg/kg, po; assay type: ADME, organism-based; conditions: in vivo
[6] = Volume of distribution at steady state in rat at […], iv or 1.04 mg/kg, po; assay type: ADME, organism-based; conditions: in vivo, read-out: Vdss
[7] = Half life in rat at […], iv or 1.04 mg/kg, po; assay type: ADME, organism-based; conditions: in vivo
[8] = Oral bioavailability in rat at 1.04 mg/kg; assay type: ADME, organism-based; conditions: in vivo; procedure, shortened: as §1
[9] = Permeability from basolateral to apical side in human Caco2 cells; assay type: ADME, cell-based; conditions: Caco-2, read-out: permeability
[10] = Clearance in rat at 0.68 mg/kg, iv or 1.36 mg/kg, po; assay type: ADME, organism-based; conditions: in vivo; procedure, shortened: as §1
[11] = Volume of distribution at steady state in rat at 0.68 mg/kg, iv or 1.36 mg/kg, po; assay type: ADME, organism-based; conditions: in vivo, read-out: Vdss; procedure, shortened: as §1
[12] = Half life in rat at 0.68 mg/kg, iv or 1.36 mg/kg, po; assay type: ADME, organism-based; conditions: in vivo; procedure, shortened: as §1
[13] = Oral bioavailability in rat at 1.36 mg/kg; assay type: ADME, organism-based; conditions: in vivo; procedure, shortened: as §1
[14] = Clearance in rat at 0.63 mg/kg, iv or 1.27 mg/kg, po; assay type: ADME, organism-based; conditions: in vivo; procedure, shortened: as §1
[15] = Volume of distribution at steady state in rat at 0.63 mg/kg, iv or 1.27 mg/kg, po; assay type: ADME, organism-based; conditions: in vivo, read-out: Vdss; procedure, shortened: as §1
[16] = Half life in rat at 0.63 mg/kg, iv or 1.27 mg/kg, po; assay type: ADME, organism-based; conditions: in vivo
Procedure, shortened: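 Rat pharmacokinetics with iv and oral dosing; the vehicle for both routes was 70% PG, 20% water and 10% ethanol. Half-life was derived from the plasma profile.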

[17] = Oral bioavailability in rat at 1.27 mg/kg; assay type: ADME, organism-based; conditions: in vivo; procedure, shortened: as §1
Coagulation factor VII = molecular target: T1, Coagulation factor VII (Homo sapiens, UniProt P08709); assay: Inhibition of activated human coagulation factor 7
T1 sequence (P08709 whole entry): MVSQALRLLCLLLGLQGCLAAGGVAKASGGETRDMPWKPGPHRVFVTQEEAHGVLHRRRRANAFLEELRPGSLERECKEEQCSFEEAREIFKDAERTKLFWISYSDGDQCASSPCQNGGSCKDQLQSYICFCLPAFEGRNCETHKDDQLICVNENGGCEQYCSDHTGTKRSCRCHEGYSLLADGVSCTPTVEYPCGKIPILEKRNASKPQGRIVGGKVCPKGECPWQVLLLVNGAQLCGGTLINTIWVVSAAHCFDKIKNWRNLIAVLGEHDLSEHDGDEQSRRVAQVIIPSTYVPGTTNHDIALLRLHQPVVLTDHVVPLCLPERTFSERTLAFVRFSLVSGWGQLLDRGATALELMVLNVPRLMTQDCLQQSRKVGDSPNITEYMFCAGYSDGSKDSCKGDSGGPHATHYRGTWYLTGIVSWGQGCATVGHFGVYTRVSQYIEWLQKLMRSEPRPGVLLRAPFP

Coagulation factor IX = Coagulation factor IX (Homo sapiens, UniProt P00740); assay: Inhibition of activated human coagulation factor 9
Coagulation factor X = Coagulation factor X (Homo sapiens, UniProt P00742); assay: Inhibition of activated human coagulation factor 10
Coagulation factor XII = molecular target: T2, Coagulation factor XII (Homo sapiens, UniProt P00748); assay: Inhibition of activated human coagulation factor 12
T2 sequence (P00748 whole entry): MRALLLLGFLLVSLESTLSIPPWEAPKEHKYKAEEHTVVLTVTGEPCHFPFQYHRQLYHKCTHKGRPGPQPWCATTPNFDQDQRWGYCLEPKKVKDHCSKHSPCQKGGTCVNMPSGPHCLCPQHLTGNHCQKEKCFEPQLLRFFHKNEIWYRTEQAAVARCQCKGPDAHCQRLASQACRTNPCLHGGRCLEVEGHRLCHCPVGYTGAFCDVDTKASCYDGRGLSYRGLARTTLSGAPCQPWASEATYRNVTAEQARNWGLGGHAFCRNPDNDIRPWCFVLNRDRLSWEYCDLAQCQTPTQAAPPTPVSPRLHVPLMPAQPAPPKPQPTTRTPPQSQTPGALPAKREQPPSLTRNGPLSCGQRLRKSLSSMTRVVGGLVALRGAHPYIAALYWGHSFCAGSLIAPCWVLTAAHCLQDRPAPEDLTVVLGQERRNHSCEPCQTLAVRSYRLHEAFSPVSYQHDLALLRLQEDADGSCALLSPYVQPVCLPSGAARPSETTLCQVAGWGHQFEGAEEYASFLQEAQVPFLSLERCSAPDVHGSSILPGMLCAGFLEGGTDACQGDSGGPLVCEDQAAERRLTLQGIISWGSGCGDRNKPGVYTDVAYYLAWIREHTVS

Prothrombin = Prothrombin (Homo sapiens, UniProt P00734); assay: Inhibition of human thrombin
Trypsin = Trypsin (Homo sapiens, UniProt P07477+P07478+P35030); assay: Inhibition of human trypsin; assay type: protein assay
[18] = molecular target: Vitamin K-dependent protein C (Homo sapiens, UniProt P04070); assay: Inhibition of human activated protein C
Plasminogen = Plasminogen (Homo sapiens, UniProt P00747); assay: Inhibition of human plasmin
[19] = molecular target: Tissue-type plasminogen activator (Homo sapiens, UniProt P00750); assay: Inhibition of human TPA
[20] = molecular target: Urokinase-type plasminogen activator (Homo sapiens, UniProt P00749); assay: Inhibition of human urokinase
[21] = Clearance in rat at 0.79 mg/kg, iv or 1.58 mg/kg, po; assay type: ADME, organism-based; conditions: in vivo; procedure, shortened: as §1
[22] = Volume of distribution at steady state in rat at 0.79 mg/kg, iv or 1.58 mg/kg, po; assay type: ADME, organism-based; conditions: in vivo, read-out: Vdss; procedure, shortened: as §1
[23] = Half life in rat at 0.79 mg/kg, iv or 1.58 mg/kg, po; assay type: ADME, organism-based; conditions: in vivo; procedure, shortened: as §1
[24] = Oral bioavailability in rat at 1.58 mg/kg; assay type: ADME, organism-based; conditions: in vivo; procedure, shortened: as §1

Coagulation factor XI, sequence (P03951 19-387 limits assumed): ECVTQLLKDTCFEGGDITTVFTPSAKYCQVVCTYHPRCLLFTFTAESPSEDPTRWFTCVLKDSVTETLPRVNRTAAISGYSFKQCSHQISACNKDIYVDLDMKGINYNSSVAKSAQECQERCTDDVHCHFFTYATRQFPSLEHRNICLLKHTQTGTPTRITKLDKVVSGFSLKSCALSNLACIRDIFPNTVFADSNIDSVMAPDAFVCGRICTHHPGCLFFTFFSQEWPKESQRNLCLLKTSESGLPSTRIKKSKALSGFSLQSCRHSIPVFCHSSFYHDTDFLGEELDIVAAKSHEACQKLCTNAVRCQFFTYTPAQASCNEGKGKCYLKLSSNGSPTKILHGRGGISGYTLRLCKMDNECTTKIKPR
Coagulation factor XI, sequence (P03951 388-625 limits assumed): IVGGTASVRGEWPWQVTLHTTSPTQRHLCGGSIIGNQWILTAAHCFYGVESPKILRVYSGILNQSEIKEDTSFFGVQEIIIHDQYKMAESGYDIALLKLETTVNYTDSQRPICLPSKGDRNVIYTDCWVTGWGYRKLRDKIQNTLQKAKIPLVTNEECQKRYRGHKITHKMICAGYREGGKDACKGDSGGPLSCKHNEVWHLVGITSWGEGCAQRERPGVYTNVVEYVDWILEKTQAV
Coagulation factor IX, sequence (P00740 47-191 limits assumed): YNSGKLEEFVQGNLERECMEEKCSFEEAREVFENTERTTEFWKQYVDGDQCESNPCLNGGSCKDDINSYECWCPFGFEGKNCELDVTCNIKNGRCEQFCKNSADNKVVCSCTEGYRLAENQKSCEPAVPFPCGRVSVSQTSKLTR
Coagulation factor IX, sequence (P00740 227-461 limits assumed): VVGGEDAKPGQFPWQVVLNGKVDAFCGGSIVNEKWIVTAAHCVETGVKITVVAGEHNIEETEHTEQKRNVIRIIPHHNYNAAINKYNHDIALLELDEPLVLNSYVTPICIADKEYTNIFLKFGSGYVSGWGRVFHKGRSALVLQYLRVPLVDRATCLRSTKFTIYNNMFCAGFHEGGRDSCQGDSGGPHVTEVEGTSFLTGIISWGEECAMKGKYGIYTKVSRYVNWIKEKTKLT
Coagulation factor X, sequence (P00742 41-179 limits assumed): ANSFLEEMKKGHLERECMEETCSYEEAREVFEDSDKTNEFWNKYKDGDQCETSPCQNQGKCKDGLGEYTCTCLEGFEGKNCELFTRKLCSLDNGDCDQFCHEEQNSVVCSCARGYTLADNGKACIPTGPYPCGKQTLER
Coagulation factor X, sequence (P00742 235-488 limits assumed): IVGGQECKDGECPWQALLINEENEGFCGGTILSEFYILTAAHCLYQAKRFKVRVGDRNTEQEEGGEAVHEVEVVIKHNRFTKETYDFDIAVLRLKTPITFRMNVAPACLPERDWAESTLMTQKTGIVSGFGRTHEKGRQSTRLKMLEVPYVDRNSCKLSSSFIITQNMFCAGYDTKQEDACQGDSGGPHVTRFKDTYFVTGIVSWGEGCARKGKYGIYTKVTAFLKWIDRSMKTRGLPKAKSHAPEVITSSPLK
Vitamin K-dependent protein C, sequence (P04070 43-197 limits assumed): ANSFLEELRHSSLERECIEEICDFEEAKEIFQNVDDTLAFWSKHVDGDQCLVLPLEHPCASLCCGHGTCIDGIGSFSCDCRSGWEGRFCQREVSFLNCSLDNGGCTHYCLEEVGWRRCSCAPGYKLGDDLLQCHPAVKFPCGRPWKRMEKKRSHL
Vitamin K-dependent protein C, sequence (P04070 212-461 limits assumed): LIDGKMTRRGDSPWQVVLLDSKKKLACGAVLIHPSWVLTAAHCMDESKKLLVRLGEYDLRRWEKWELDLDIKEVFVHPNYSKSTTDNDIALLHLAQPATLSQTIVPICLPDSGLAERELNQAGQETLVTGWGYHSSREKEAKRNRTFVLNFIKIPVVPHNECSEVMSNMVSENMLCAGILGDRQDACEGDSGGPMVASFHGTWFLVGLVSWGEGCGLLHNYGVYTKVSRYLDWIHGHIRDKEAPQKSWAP
Plasminogen, sequence (P00747 97-580 limits assumed): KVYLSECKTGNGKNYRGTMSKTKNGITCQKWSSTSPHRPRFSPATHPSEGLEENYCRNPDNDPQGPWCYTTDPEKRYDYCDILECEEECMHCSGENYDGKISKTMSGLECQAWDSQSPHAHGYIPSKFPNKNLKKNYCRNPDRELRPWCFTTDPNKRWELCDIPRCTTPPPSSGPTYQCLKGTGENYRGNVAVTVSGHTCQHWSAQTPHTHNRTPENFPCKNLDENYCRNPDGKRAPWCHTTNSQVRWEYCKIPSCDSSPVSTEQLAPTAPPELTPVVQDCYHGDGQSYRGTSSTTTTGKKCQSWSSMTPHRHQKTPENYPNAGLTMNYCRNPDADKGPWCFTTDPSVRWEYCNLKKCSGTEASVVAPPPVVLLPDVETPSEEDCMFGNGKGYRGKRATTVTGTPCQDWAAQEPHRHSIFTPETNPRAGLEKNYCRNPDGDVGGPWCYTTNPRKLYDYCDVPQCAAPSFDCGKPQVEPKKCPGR
Plasminogen, sequence (P00747 581-810 limits assumed): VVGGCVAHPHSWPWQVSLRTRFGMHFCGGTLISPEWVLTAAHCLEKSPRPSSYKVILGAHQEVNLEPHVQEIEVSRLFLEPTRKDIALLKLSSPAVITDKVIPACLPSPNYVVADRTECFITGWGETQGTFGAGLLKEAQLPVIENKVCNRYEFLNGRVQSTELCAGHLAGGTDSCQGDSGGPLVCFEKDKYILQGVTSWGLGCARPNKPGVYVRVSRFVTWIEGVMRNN
Tissue-type plasminogen activator, sequence (P00750 whole entry): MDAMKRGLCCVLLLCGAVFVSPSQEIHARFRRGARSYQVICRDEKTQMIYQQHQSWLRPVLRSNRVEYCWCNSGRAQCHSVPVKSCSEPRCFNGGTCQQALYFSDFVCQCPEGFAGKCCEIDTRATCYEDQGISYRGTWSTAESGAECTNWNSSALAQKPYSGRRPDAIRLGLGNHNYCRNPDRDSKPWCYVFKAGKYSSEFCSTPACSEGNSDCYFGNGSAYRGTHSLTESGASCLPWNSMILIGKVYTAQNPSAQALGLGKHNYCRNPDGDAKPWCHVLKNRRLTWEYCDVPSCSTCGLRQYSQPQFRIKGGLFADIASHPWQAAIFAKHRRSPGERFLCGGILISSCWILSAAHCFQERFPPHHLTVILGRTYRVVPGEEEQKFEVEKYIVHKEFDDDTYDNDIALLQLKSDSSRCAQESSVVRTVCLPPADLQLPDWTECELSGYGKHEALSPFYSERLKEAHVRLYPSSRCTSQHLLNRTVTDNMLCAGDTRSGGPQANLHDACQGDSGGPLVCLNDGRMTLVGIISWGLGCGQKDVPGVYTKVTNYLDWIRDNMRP

half-life [1]: 15 min
Structure (SMILES): COC(=O)Nc1ccc2c(c1)NC(=O)CC/C=C/C[C@H](N1CCN(c3cccc(Cl)c3)CC1=O)c1nc-2c[nH]1

Ki (Coagulation factor XI): 0.871 µM
Structure (SMILES): COC(=O)Nc1ccc(-c2nc([C@H](Cc3ccccc3)NC(=O)CCc3cccc(Cl)c3)[nH]c2Cl)cc1

half-life [1]: 32 min | half-life [2]: 45 min | Papp A→B [3]: < 1.5 ×10⁻⁶ cm/s | AUC [4]: 0.027 µM·h | clearance [5]: 44 mL/min/kg | Vd [6]: 3.2 L/kg | half-life [7]: 84 min | bioavailability [8]: 2% | Papp B→A [9]: 32.4 ×10⁻⁶ cm/s
Structure (SMILES): COC(=O)Nc1ccc2c(c1)NC(=O)CC/C=C/C[C@H](NC(=O)/C=C/c1cccc(Cl)c1)c1nc-2c[nH]1

half-life [1]: 5 min | half-life [2]: 18 min
Structure (SMILES): COC(=O)Nc1ccc2c(c1)NC(=O)CC/C=C/C[C@H](N1CC[C@H](c3cc(Cl)ccc3F)OC1=O)c1nc-2c(Cl)[nH]1

Ki (Coagulation factor XI): > 13.3 µM
Structure (SMILES): COC(=O)Nc1ccc(-c2cn3c(n2)C(Cc2ccccc2)N(C(=O)/C=C/c2cc(Cl)ccc2-n2cnnn2)CCC3)cc1 (configuration not stated)

half-life [1]: 16 min | half-life [2]: 31 min
Structure (SMILES): [2H][C@]1(c2c(F)ccc(Cl)c2F)CCN([C@H]2C/C=C/CCC(=O)Nc3cc(NC(=O)OC)ccc3-c3nc2[nH]c3Cl)C(=O)O1

Ki (Coagulation factor XI): 0.189 µM
Structure (SMILES): COC(=O)Nc1ccc(-c2nc([C@H](Cc3ccccc3)N(C)C(=O)/C=C/c3cc(Cl)ccc3-n3cnnn3)[nH]c2Cl)cc1

Ki (Coagulation factor XI): 0.372 µM
Structure (SMILES): COC(=O)Nc1ccc(-c2c[nH]c([C@@H]3[C@@H](c4ccccc4)CCN3C(=O)/C=C/c3cc(Cl)ccc3-n3cnnn3)n2)cc1

half-life [1]: 35 min | half-life [2]: 18 min
Structure (SMILES): COC(=O)Nc1ccc2c(c1)NC(=O)CC/C=C/C[C@H](N1CCC(c3cccc(Cl)c3)NC1=O)c1nc-2c[nH]1 (some centres not stated)

half-life [1]: 8 min | half-life [2]: 15 min
Structure (SMILES): COC(=O)Nc1ccc2c(c1)NC(=O)CC/C=C/C[C@H](N1CC[C@H](c3c(F)ccc(Cl)c3F)OC1=O)c1nc-2c[nH]1

Ki (Coagulation factor XI): 0.175 µM
Structure (SMILES): COC(=O)Nc1ccc(-c2nc([C@H](Cc3ccccc3)N3CCC(c4cccc(Cl)c4)NC3=O)[nH]c2Cl)cc1 (some centres not stated)

AUC [4]: 0.523 µM·h | clearance [10]: 40 mL/min/kg | Vd [11]: 1.3 L/kg | half-life [12]: 48 min | bioavailability [13]: 59%
Structure (SMILES): COC(=O)Nc1ccc2c(c1)NC(=O)CC/C=C/C[C@H](N1CC[C@H](c3cccc(Cl)c3)OC1=O)c1nc-2c[nH]1

half-life [1]: 11 min | half-life [2]: 14 min
Structure (SMILES): COC(=O)Nc1ccc2c(c1)NC(=O)CC/C=C/C[C@H](N1CC[C@H](c3cccc(Cl)c3)OC1=O)c1nc-2c(Cl)[nH]1

half-life [1]: 6 min | half-life [2]: 5 min | Papp A→B [3]: 4.6 ×10⁻⁶ cm/s | AUC [4]: 0.031 µM·h | clearance [14]: 188 mL/min/kg | Vd [15]: 4.6 L/kg | half-life [16]: 30 min | bioavailability [17]: 15% | Ki (Coagulation factor VII): 4.85 µM | Ki (Coagulation factor IX): > 27.1 µM | Ki (Coagulation factor X): > 9 µM | Ki (Coagulation factor XII): > 3.05 µM | Ki (Prothrombin): > 13.3 µM | Ki (Trypsin): > 6.26 µM | Ki [18]: > 7.16 µM | Ki (Plasminogen): > 15.2 µM | Ki [19]: > 6.15 µM | Ki [20]: > 15.1 µM | Papp B→A [9]: 30.9 ×10⁻⁶ cm/s
Structure (SMILES): COC(=O)Nc1ccc2c(c1)NC(=O)CC/C=C/C[C@H](N1CC[C@H](c3cccc(Cl)c3)CC1=O)c1nc-2c[nH]1

half-life [1]: 41 min | half-life [2]: 39 min | Papp A→B [3]: < 1.5 ×10⁻⁶ cm/s | AUC [4]: 0.011 µM·h | clearance [21]: 28 mL/min/kg | Vd [22]: 0.7 L/kg | half-life [23]: 42 min | bioavailability [24]: 0.8% | Papp B→A [9]: 5.8 ×10⁻⁶ cm/s
Structure (SMILES): COC(=O)Nc1ccc2c(c1)NC(=O)CC/C=C/C[C@H](NC(=O)/C=C/c1cc(Cl)ccc1-n1cnnn1)c1nc-2c[nH]1

half-life [1]: 9 min | half-life [2]: 7 min
Structure (SMILES): COC(=O)Nc1ccc2c(c1)NC(=O)CC/C=C/C[C@H](N1CC[C@H](c3c(F)ccc(Cl)c3F)CC1=O)c1nc-2c[nH]1

half-life [1]: 9 min | half-life [2]: 22 min
Structure (SMILES): COC(=O)Nc1ccc2c(c1)NC(=O)CC/C=C/C[C@H](N1CC[C@H](c3c(F)ccc(Cl)c3F)OC1=O)c1nc-2c(Cl)[nH]1

Ki (Coagulation factor XI): 0.422 µM
Structure (SMILES): COC(=O)Nc1ccc(-c2nc([C@H](Cc3ccccc3)NC(=O)NCc3cccc(Cl)c3)[nH]c2Cl)cc1

half-life [1]: 41 min | half-life [2]: 26 min
Structure (SMILES): COC(=O)Nc1ccc2c(c1)NC(=O)CC/C=C/C[C@H](N1CCC(c3c(F)ccc(Cl)c3F)NC1=O)c1nc-2c[nH]1 (some centres not stated)

half-life [1]: 18 min | half-life [2]: 49 min
Structure (SMILES): COC(=O)Nc1ccc2c(c1)NC(=O)CC/C=C/C[C@H](N1CC[C@H](c3cc(Cl)ccc3C(F)(F)F)OC1=O)c1nc-2c(Cl)[nH]1
